Experimental data taken from ChEMBL document CHEMBL1124344, “5-Piperazinylalkyl-2(3H)-oxazolones with neuroleptic activity” (J Med Chem, 1989).

Key:
Rattus norvegicus [1] = assay: Antagonistic activity against apomorphine-induced stereotypy in rats, by administering perorally at a dose of 70 mg/kg; type: functional; conditions: route oral
Summary of the method: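 Male rats fasted overnight and given oral doses in arabic gum suspension (10 mL/kg) 1 h, or 1 and 5 h, before challenge. Apomorphine 3 mg/kg iv, with stereotypy observed 20 min later. ED50 is the dose inhibiting stereotypy in 50% of rats, per Janssen's method. Parenthetical entries give the maximal dose and percent activity.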

Mus musculus [2] = assay: Antagonistic activity against amphetamine-induced Hypermobility in mice, by administering perorally at a dose of 70 mg/kg; type: functional; conditions: route oral
Summary of the method: (§1)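 Male mice in groups of five, fasted overnight, given oral drug in arabic gum suspension (10 mL/kg) 1 or 5 h ahead. Amphetamine 4 mg/kg ip given 30 min after drug. Ten minutes later locomotion is recorded for 15 min in a photocell actophotometer. ED50 is 50% reduction versus control hypermotility, by probit analysis. Parenthetical entries give the maximal dose and percent activity.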

[3] = Lethal dose in mice (LD50) following i.p. dosing; type: toxicity, organism-based; conditions: mouse, in vivo, ip
Summary of the method: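 Acute toxicity tested in mice by the intraperitoneal route. LD50 is the dose killing 50% of treated mice, computed by Finney probit analysis; values are approximate.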

Mus musculus [4] = assay: Inhibition of spontaneous motor activity in mice, by administering perorally at a dose of 70 mg/kg; type: functional; conditions: route oral
Summary of the method: (§2)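 Mice fasted overnight, then dosed orally with compound (weighed as base) suspended in arabic gum, 10 mL/kg, with vehicle controls; 1 h pretreatment for screening tests, 1 or 5 h for others. Groups of five; locomotor activity counted 10 min in photocell activity cage, at least two groups per dose. ED50 = dose giving 50% inhibition versus controls, by probit analysis.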

Rattus norvegicus [5] = assay: Activity to evoke catalepsy in rats, by administering perorally at a dose of 70 mg/kg; type: functional; conditions: route oral
Summary of the method: (§3)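 Rats fasted overnight and given oral doses in arabic gum suspension (10 mL/kg), 1 h before screening or 1 and 5 h before profile testing. Forelegs placed on a horizontal bar 7 cm high, three times at 5-min intervals. Immobility of at least 15 s counts as catalepsy. ED50 is the dose giving catalepsy in 50% of rats, by probit analysis. Parenthetical entries give the maximal dose and percent activity.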

Rattus norvegicus [6] = assay: Inhibition against conditioned avoidance response, after 1 hour of peroral administration in rats; type: functional; conditions: po
Summary of the method: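 Male rats were trained in a shuttle box to avoid grid-floor shock by crossing compartments during a warning period. Dosing was oral as a gum arabic suspension at 10 mL/kg after an overnight fast. Percent inhibition was computed against a pretraining test. ED50 is the dose giving 50% inhibition.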

Rattus norvegicus [7] = assay: Antagonistic activity against amphetamine-induced stereotypy, after 5 hour of peroral administration in rats at a dose of 20 mg/kg; conditions: po, read-out: Inhibition
Mus musculus [8] = assay: Effect on skeletal muscle tone, after 1 hour of peroral administration in mouse; type: functional; conditions: Muscle tissue, po
Summary of the method: (§4)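 Male mice suspended by forepaws from a 1.8-mm wire stretched 15 cm above a plane. Trained normal mice touch the wire with a hind paw within 2 s (traction) and hang at least 1 min (suspension). Oral dosing 1 or 5 h before. ED50 is the dose making 50% of mice fall without traction and suspension.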

Mus musculus [9] = assay: Antagonistic activity against amphetamine-induced Hypermobility in mouse by administering perorally; type: functional; conditions: po; summary of the method: as §1
Mus musculus [10] = assay: Anticonvulsant activity against pentylenetetrazole-induced convulsions, after 5 hour of peroral administration in mouse at a dose of 40 mg/kg; type: functional; conditions: route oral
Summary of the method: (§5)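 Male mice dosed orally (arabic gum, 10 mL/kg) 1 or 5 h before challenge with tryptamine 100 mg/kg iv, pentylenetetrazol 110 mg/kg ip, or maximal electroshock. Protection means no bilateral forepaw clonic seizures and head twitches (tryptamine) or no tonic hind-limb extension (others). ED50 protects 50% of mice.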

Mus musculus [11] = assay: Antagonistic activity against amphetamine-induced hypermotility, after 5 hour of peroral administration in mouse; type: functional; conditions: po; summary of the method: as §1
Mus musculus [12] = assay: Anticonvulsant activity against pentylenetetrazole-induced convulsions, after 1 hour of peroral administration in mouse at a dose of 40 mg/kg; type: functional; conditions: route oral; summary of the method: as §5
Mus musculus [13] = assay: Potentiation against pentobarbital-induced sleeping, after 1 hour of peroral administration in mouse; type: functional; conditions: po
Summary of the method: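 Female mice fasted overnight, dosed orally 1 or 5 h beforehand as arabic gum suspension, 10 mL/kg, with vehicle controls. Subhypnotic pentobarbital 10 mg/kg iv; 3 min later placed on back, effect scored as complete loss of righting reflex for at least 15 s. ED50 = dose producing this in 50% of mice, probit analysis.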

Mus musculus [14] = assay: Inhibition of spontaneous motor activity, after 5 hour of peroral administration in mouse; type: functional; conditions: po; summary of the method: as §2
Mus musculus [15] = assay: Inhibition against apomorphine-induced climbing, after 1 hour of peroral administration in mouse; type: functional; conditions: po
Summary of the method: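 Mice were dosed orally (gum arabic suspension, 10 mL/kg, fasted), then given apomorphine 1 mg/kg sc and placed in cylindrical cages with vertical metal bars. Climbing was scored 0 for four paws on the floor, 1 for forefeet on the wall, 2 for four paws on the wall. ED50 is the dose halving the control score.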

Mus musculus [16] = assay: Contractile activity in skeletal muscles, after 5 hour of peroral administration in mouse at a dose of 40 mg/kg; type: functional; conditions: Muscle tissue, route oral; summary of the method: as §4
Mus musculus [17] = assay: Activity of inclined screen in mouse, after 1 hour of peroral administration in mouse; type: functional
Summary of the method: (§6)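 Male mice placed for 1 h on a wire screen inclined 60°, just after oral dosing and 4 h later; ataxic or relaxed mice slide off. Fasted overnight, 10 per dose, vehicle controls. Compounds weighed as bases, suspended in arabic gum, 10 mL/kg orally; ED50 by Finney probit analysis.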

Mus musculus [18] = assay: Anticonvulsant activity against tryptamine-induced convulsions, after 5 hour of peroral administration in mouse at a dose of 40 mg/kg; type: functional; conditions: route oral; summary of the method: as §5
Mus musculus [19] = assay: Inhibitory activity against tremorine-induced tremors, after 1 hour of peroral administration in mouse; type: functional; conditions: po
Summary of the method: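 Male mice given oral drug, then tremorine 20 mg/kg ip 1 h later; central tremor and peripheral salivation recorded. ED50 is the dose protecting 50% of animals from tremorine effects, by probit analysis.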

Rattus norvegicus [20] = assay: Antagonistic activity against apomorphine-induced stereotypy in rats, by administering perorally at a dose of 80 mg/kg; conditions: po, read-out: Inhibition
Rattus norvegicus [21] = assay: Body weight gain, after 1 hour of peroral administration in rats; type: functional; conditions: po
Summary of the method: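 Female rats (250–280 g), individually caged, on 22-h food deprivation with pellets 10–12 a.m.; weighed before and after eating. After 30–40 days training, oral drug given 1 h before the 2-h feeding. Weight gain expressed as percent of the two preceding control days; ED50 is the dose giving 50% reduction.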

Mus musculus [22] = assay: Contractile activity in skeletal muscles, after 1 hour of peroral administration in mouse; type: functional; conditions: Muscle tissue, po
Summary of the method: (§7)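 Male mice were placed for 1 h on a 60° inclined wire screen just after dosing and 4 h later. In a second test, trained mice hung by the forepaws from a horizontal 1.8 mm wire 15 cm up; normal mice touch it with a hind paw within 2 s and stay ≥1 min. ED50 is the dose making 50% fall. Dosing was oral in gum arabic suspension at 10 mL/kg after an overnight fast.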

Mus musculus [23] = assay: Inhibitory activity against tremorine-induced salivation, after 1 hour of peroral administration in mouse; type: functional; conditions: po
Summary of the method: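 Male mice fasted overnight, dosed orally with arabic gum suspension (10 mL/kg) 1 or 5 h before test, vehicle controls included. Tremorine 20 mg/kg ip given 1 h after compounds; central (tremor) and peripheral (salivation) parasympathetic signs recorded. ED50 = dose protecting 50% of animals, by probit analysis.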

Mus musculus [24] = assay: Inhibition of spontaneous motor activity in mouse, by administering perorally; type: functional; conditions: po; summary of the method: as §2
Mus musculus [25] = assay: Suppression of aggressive behavior, after 1 hour of peroral administration in mouse; type: functional; conditions: po
Summary of the method: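 Male mice made aggressive by isolation in individual black cages for about 1 month plus weekly testosterone cyclopentylpropionate 250 mg/kg sc; pairs preselected for attack on a nonisolated male within 15 min. Oral dosing (arabic gum, 10 mL/kg) 1 or 5 h before test, overnight fast. ED50 = dose suppressing aggression in 50% of animals, probit analysis.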

Rattus norvegicus [26] = assay: Activity to evoke catalepsy, after 1 hour of peroral administration in rats; type: functional; conditions: po; summary of the method: as §3
Mus musculus [27] = assay: Suppression of aggressive behavior, after 5 hour of peroral administration in mouse at a dose of 10 mg/kg; type: functional; conditions: route oral
Summary of the method: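 Male mice made aggressive by about 1 month of isolation in individual black cages plus weekly testosterone cyclopentylpropionate 250 mg/kg sc. Pairs preselected for aggressiveness shortly before oral dosing 1 or 5 h beforehand; attack on a nonisolated male within 15 min scored. ED50 is the dose suppressing aggression in 50% of animals.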

Mus musculus [28] = assay: Effect on skeletal muscle tone, after 5 hour of peroral administration in mouse; type: functional; conditions: Muscle tissue, po; summary of the method: as §7
Mus musculus [29] = assay: Anticonvulsant activity against tryptamine-induced convulsions, after 1 hour of peroral administration in mouse; type: functional; conditions: po
Summary of the method: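 Compounds were dosed as bases suspended in arabic gum at 10 mL/kg orally, after an overnight fast, with vehicle controls. Protection meant no bilateral forepaw clonic seizures or head twitches (tryptamine), or no tonic hind-limb extension (the other two). ED50 is the dose protecting 50%, by probit analysis.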

Rattus norvegicus [30] = species: Rattus norvegicus; assay: animal or person; conditions: po, read-out: Inhibition
Rattus norvegicus [31] = assay: Antagonistic activity against apomorphine-induced stereotypy, after 5 hour of peroral administration in rats at a dose of 80 mg/kg; conditions: po, read-out: Inhibition
Rattus norvegicus [32] = assay: Antagonistic activity against apomorphine-induced stereotypy, after 1 hour of peroral administration in rats at a dose of 80 mg/kg; conditions: po, read-out: Inhibition
Mus musculus [33] = assay: Inhibitory activity against tremorine-induced tremors, after 5 hour of peroral administration in mouse; type: functional; conditions: po
Mus musculus [34] = assay: Antagonistic activity against amphetamine-induced hypermotility, after 1 hour of peroral administration in mouse; type: functional; conditions: po; summary of the method: as §1
Mus musculus [35] = assay: Activity of inclined screen in mouse, after 5 hour of peroral administration in mouse; type: functional; summary of the method: as §6
Mus musculus [36] = assay: Inhibition of spontaneous motor activity, after 1 hour of peroral administration in mouse; type: functional; conditions: po; summary of the method: as §2
Rattus norvegicus [37] = assay: Inhibition against conditioned avoidance response, after 5 hour of peroral administration in rats at a dose of 20 mg/kg; conditions: po, read-out: Inhibition
Rattus norvegicus [38] = assay: Antagonistic activity against amphetamine-induced stereotypy, after 1 hour of peroral administration in rats at a dose of 20 mg/kg; conditions: po, read-out: Inhibition
Mus musculus [39] = assay: Anticonvulsant activity against electroshock-induced convulsions, after 1 hour of peroral administration in mouse at a dose of 26 mg/kg; type: functional; conditions: route oral; summary of the method: as §5

Structure (SMILES): CSc1ccc(-c2nc(O)oc2CCN2CCN(c3ccccc3)CC2)cc1
- inhibition in vivo at 70 mg/kg (Rattus norvegicus [1]): 0%
- inhibition in vivo at 70 mg/kg (Mus musculus [2]): 0%
- LD50 [3]: 250 mg/kg
- inhibition in vivo at 70 mg/kg (Mus musculus [4]): 47%
- inhibition in vivo at 70 mg/kg (Rattus norvegicus [5]): 0%

Structure (SMILES): CN1CCN(C2=Nc3cc(Cl)ccc3Nc3ccccc32)CC1 [CLOZAPINE]
- ED50 (Rattus norvegicus [6]): 8.6 mg/kg
- inhibition in vivo at 20 mg/kg (Rattus norvegicus [7]): 0%
- ED50 (Mus musculus [8]): 9.2 mg/kg
- ED50 (Mus musculus [9]): 4.5 mg/kg
- inhibition in vivo at 40 mg/kg (Mus musculus [10]): 0%
- ED50 (Mus musculus [11]): 20.1 mg/kg
- inhibition in vivo at 40 mg/kg (Mus musculus [12]): 0%
- ED50 (Mus musculus [13]): 6.6 mg/kg
- ED50 (Mus musculus [14]): 23 mg/kg
- ED50 (Mus musculus [15]): 12 mg/kg
- inhibition in vivo at 40 mg/kg (Mus musculus [16]): 10%
- ED50 (Mus musculus [17]): 9.3 mg/kg
- inhibition in vivo at 40 mg/kg (Mus musculus [18]): 0%
- LD50 [3]: 100 mg/kg
- ED50 (Mus musculus [19]): 30 mg/kg
- inhibition in vivo at 80 mg/kg (Rattus norvegicus [20]): 30%
- ED50 (Rattus norvegicus [21]): 8 mg/kg
- ED50 (Mus musculus [22]): 40 mg/kg
- ED50 (Mus musculus [23]): 6.9 mg/kg
- ED50 (Mus musculus [24]): 4.2 mg/kg
- ED50 (Mus musculus [25]): 3.5 mg/kg
- ED50 (Rattus norvegicus [26]): 34 mg/kg
- inhibition in vivo at 10 mg/kg (Mus musculus [27]): 0%
- ED50 (Mus musculus [28]): 30 mg/kg
- ED50 (Mus musculus [29]): 10.3 mg/kg
- inhibition in vivo at 26 mg/kg (Rattus norvegicus [30]): 37%
- inhibition in vivo at 80 mg/kg (Rattus norvegicus [31]): 0%
- inhibition in vivo at 80 mg/kg (Rattus norvegicus [32]): 30%
- ED50 (Mus musculus [33]): 30 mg/kg
- ED50 (Mus musculus [34]): 4.5 mg/kg
- ED50 (Mus musculus [35]): 18.8 mg/kg
- ED50 (Mus musculus [36]): 4.2 mg/kg
- inhibition in vivo at 20 mg/kg (Rattus norvegicus [37]): 0%
- inhibition in vivo at 20 mg/kg (Rattus norvegicus [38]): 20%
- inhibition in vivo at 26 mg/kg (Mus musculus [39]): 37%
